Data from ChEMBL document CHEMBL4184212, “Design, synthesis and evaluation against Chikungunya virus of novel small-molecule antiviral agents” (Bioorg Med Chem, 2018).

Tests used:
[1] = Selectivity index, ratio of CC50 for African green monkey Vero cells to EC50 for Chikungunya virus Indian Ocean 889 infected in African green monkey Vero cells; format: toxicity; conditions: read-out: Ratio CC50/EC50
[2] = system: Chikungunya virus; assay: Antiviral activity against Chikungunya virus Indian Ocean 889 infected in African green monkey Vero cells assessed as inhibition of virus-induced cytopathic effect after 5 days by MTS/PMS method; format: functional, organism-based; conditions: Indian Ocean 889, Vero, 120 h
[3] = Cytotoxicity against African green monkey Vero cells assessed as decrease in cell viability after 5 days by MTS/PMS method; format: cell-based; conditions: chlorocebus sabaeus
Procedure, shortened: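 Uninfected Vero cells in MEM Rega-3 with 2% FBS were treated with compound alongside the antiviral assay. Metabolic activity was read by MTS/PMS, and wells were checked microscopically for morphology changes. CC50 is the concentration reducing metabolic activity by 50%, found by logarithmic interpolation. Values are the mean of ≥3 independent experiments.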

CC(C)(C)c1ccc(/C=C/C(=O)NCc2ccc(C(F)(F)F)cc2)cc1
selectivity ratio [1]: 0.9 | EC50 [2]: 125 µM | EC90 [2]: 47.9 µM | CC50 at 120 h [3]: 115 µM

CC(C)(C)c1ccc(/C=C/C(=O)N/N=C/c2ccccc2)cc1
selectivity ratio [1]: 3.8 | EC50 [2]: 5.8 µM | EC90 [2]: 87.5 µM | CC50 at 120 h [3]: 22.1 µM

COc1ccc(/C(C)=N/NC(=O)/C=C/c2ccc(C(C)(C)C)cc2)cc1OC
EC50 [2]: > 263 µM | EC90 [2]: > 263 µM

Cc1ccc(/C=N/NC(=O)CCc2ccc(C(C)(C)C)cc2)cc1
EC50 [2]: > 100 µM | EC90 [2]: > 100 µM

C/C(=N\NC(=O)/C=C/c1ccc(C(C)(C)C)cc1)c1ccc(-c2ccccc2)cc1
EC50 [2]: > 252 µM | EC90 [2]: > 252 µM

O=C(N/N=C/c1ccc(O)cc1)[C@@H]1C[C@H]1c1ccccc1
selectivity ratio [1]: 2.3 | EC50 [2]: 6.4 µM | EC90 [2]: 8.7 µM | CC50 at 120 h [3]: 15 µM

CC(C)(C)c1ccc(/C=C/C(=O)NCc2ccc(-c3ccccc3)cc2)cc1
EC50 [2]: 2.9 µM | EC90 [2]: > 271 µM | CC50 at 120 h [3]: 4.3 µM

CC(C)(C)c1ccc([C@@H]2C[C@H]2C(=O)N/N=C/c2ccc(O)cc2)cc1
EC50 [2]: 2.7 µM | EC90 [2]: 3.8 µM

C/C(=N\NC(=O)/C=C/c1ccc(C(C)(C)C)cc1)c1ccc(Cl)cc1
EC50 [2]: > 282 µM | EC90 [2]: > 282 µM

Cc1ccc(/C=N/NC(=O)/C=C/c2ccccc2)cc1
selectivity ratio [1]: 0.9 | EC50 [2]: 93.3 µM | EC90 [2]: > 284 µM | CC50 at 120 h [3]: 84.4 µM

CCOc1ccc(/C=N/NC(=O)CCc2ccccc2)cc1OCC
EC50 [2]: > 294 µM | EC90 [2]: > 294 µM

O=C(CCc1ccccc1)N/N=C/c1ccc(O)cc1
EC50 [2]: > 373 µM | EC90 [2]: > 373 µM

C/C(=N\NC(=O)CCc1ccc(C(C)(C)C)cc1)c1ccc(C2CCCCC2)cc1
EC50 [2]: > 82.4 µM | EC90 [2]: > 82.4 µM

CCOc1ccc(/C=N/NC(=O)[C@@H]2C[C@H]2c2ccc(C(C)(C)C)cc2)cc1OCC
selectivity ratio [1]: 14 | EC50 [2]: 5 µM | EC90 [2]: 6.4 µM | CC50 at 120 h [3]: 72 µM

CC(C)(C)c1ccc(/C=C/C(=O)N/N=C/c2ccc([N+](=O)[O-])cc2)cc1
EC50 [2]: > 285 µM | EC90 [2]: > 285 µM

O=C(/C=C/c1ccccc1)NCc1ccc(-c2ccccc2)cc1
EC50 [2]: > 319 µM | EC90 [2]: > 319 µM

COc1ccc(/C=N/NC(=O)/C=C/c2ccc(C(C)(C)C)cc2)cc1
selectivity ratio [1]: 19.8 | EC50 [2]: 5.9 µM | EC90 [2]: 38.8 µM | CC50 at 120 h [3]: 117 µM

Cc1ccc(/C=N/NC(=O)[C@@H]2C[C@H]2c2ccc(C(C)(C)C)cc2)cc1
EC50 [2]: 6.6 µM

CC(C)(C)c1ccc(/C=C/C(=O)N/N=C/c2ccc(-c3ccccc3)cc2)cc1
CC50 at 120 h [3]: 20.1 µM

C/C(=N\NC(=O)/C=C/c1ccc(C(C)(C)C)cc1)c1cnccn1
selectivity ratio [1]: 1.2 | EC50 [2]: 103 µM | EC90 [2]: 122 µM | CC50 at 120 h [3]: > 310 µM

C/C(=N\NC(=O)[C@@H]1C[C@H]1c1ccccc1)c1ccc(C2CCCCC2)cc1
selectivity ratio [1]: 3.1 | EC50 [2]: 32 µM | EC90 [2]: 44 µM | CC50 at 120 h [3]: 101 µM

CC(C)(C)c1ccc(/C=C/C(=O)N/N=C/c2ccc(O)cc2)cc1
CC50 at 120 h [3]: 7.3 µM

Cc1ccc(/C=N/NC(=O)/C=C/c2ccc(C(C)(C)C)cc2)cc1
selectivity ratio [1]: 21.4 | EC50 [2]: 5.8 µM | EC90 [2]: 10 µM | CC50 at 120 h [3]: 124 µM

C/C(=N\NC(=O)/C=C/c1ccc(C(C)(C)C)cc1)c1ccc(C2CCCCC2)cc1
EC50 [2]: > 248 µM | EC90 [2]: > 248 µM

CCOc1ccc(/C=N/NC(=O)/C=C/c2ccc(C)cc2)cc1OCC
selectivity ratio [1]: > 2.5 | EC50 [2]: 113 µM | EC90 [2]: > 284 µM | CC50 at 120 h [3]: > 284 µM

CCOc1ccc(/C=N/NC(=O)/C=C/c2ccc(C(C)(C)C)cc2)cc1OCC
selectivity ratio [1]: 32 | EC90 [2]: 11 µM | CC50 at 120 h [3]: 101 µM

Cc1ccc(/C=C/C(=O)N/N=C/c2ccc(C)cc2)cc1
EC50 [2]: > 359 µM | EC90 [2]: > 359 µM

O=C(/C=C/c1ccccc1)NCc1ccc(C(F)(F)F)cc1
EC50 [2]: > 246 µM | EC90 [2]: > 246 µM

CC(C)(C)c1ccc(/C=C/C(=O)N/N=C/c2ccc(C(C)(C)C)cc2)cc1
EC50 [2]: > 276 µM | EC90 [2]: > 276 µM

CC(C)(C)c1ccc(CCC(=O)N/N=C/c2ccc(O)cc2)cc1
EC50 [2]: 36.4 µM

C/C(=N\NC(=O)/C=C/c1ccccc1)c1ccc(C2CCCCC2)cc1
EC50 [2]: > 289 µM | EC90 [2]: > 289 µM

CCOc1ccc(/C=N/NC(=O)CCc2ccc(C(C)(C)C)cc2)cc1OCC
EC50 [2]: > 11 µM | EC90 [2]: > 11 µM

O=C(CCc1ccccc1)N/N=C/c1ccc(C2CCCCC2)cc1
EC50 [2]: > 96 µM | EC90 [2]: > 96 µM

CC(C)c1ccc(/C=N/NC(=O)/C=C/c2ccc(C(C)(C)C)cc2)cc1
selectivity ratio [1]: 3.5 | EC50 [2]: 2.1 µM | CC50 at 120 h [3]: 7.4 µM

Cc1ccc(/C=N/NC(=O)CCc2ccccc2)cc1
EC50 [2]: > 375 µM | EC90 [2]: > 375 µM

CC(C)(C)c1ccc([C@@H]2C[C@H]2C(=O)N/N=C/c2ccc(C(F)(F)F)cc2)cc1
selectivity ratio [1]: 2.1 | EC50 [2]: 14 µM | EC90 [2]: 19 µM | CC50 at 120 h [3]: 30 µM

COc1ccc(/C(C)=N/NC(=O)[C@@H]2C[C@H]2c2ccccc2)cc1
selectivity ratio [1]: 13 | EC50 [2]: 5.6 µM | EC90 [2]: 12 µM | CC50 at 120 h [3]: 72 µM

CCN(CC)CCCC(C)Nc1ccnc2cc(Cl)ccc12 (centres undefined) [CHLOROQUINE]
EC90 [2]: 21 µM | CC50 at 120 h [3]: 89 µM
